According to PMC7775634 (Cell reports, 2020):
Changes are numbered by the printed parent chain. Numbers in names are those of the source. Blank lines part the entries; values can stand above or below the molecule they belong to. Ends that are not written are not given here. * marks the point of attachment. Biotin = O=C1N[C@H]2[C@H](CS[C@H]2CCCCC(=O)*)N1; Rhodamine = not defined here

How the values were obtained:
[1] = tested on: Cdc15 phosphostate in cells; conditions: FK506-treated cells; ref Martín-García et al., 2018; cited from earlier work
Imp2 F-BAR domain = assay: In vitro binding assay; set-up: species or system S. pombe; conditions: biotin-labeled peptide; streptavidin pull down; SDS-PAGE, Coomassie
Procedure, shortened: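 Biotinylated test peptide (0.10 μM) and purified F-BAR domain (0.05 μM) were mixed with streptavidin resin. Incubation was 1 h at 4°C in 50 mM Tris pH 7.4, 250 mM NaCl, 0.1% NP-40. Resin was washed thoroughly. Bound protein was resolved by SDS-PAGE and stained with Coomassie blue.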

[2] = molecular target: T1, Cdc15 F-BAR domain (E30K E152K) (Schizosaccharomyces pombe, UniProt Q09822, E152K/E30K); assay: Isothermal titration calorimetry; assay type: binding, S. pombe
T1 sequence (Q09822 19-312 E30K/E152K): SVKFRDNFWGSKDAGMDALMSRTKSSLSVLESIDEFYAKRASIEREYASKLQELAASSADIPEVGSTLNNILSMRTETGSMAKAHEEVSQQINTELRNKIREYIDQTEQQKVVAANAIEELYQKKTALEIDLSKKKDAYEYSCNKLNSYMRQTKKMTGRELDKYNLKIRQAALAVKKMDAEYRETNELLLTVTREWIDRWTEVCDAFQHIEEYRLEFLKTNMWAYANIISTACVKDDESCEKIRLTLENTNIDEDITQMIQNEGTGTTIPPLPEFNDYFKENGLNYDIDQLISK

Cdc15 F-BAR domain = assay: Binding between purified Cdc15 F-BAR domain and recombinant CN; set-up: species or system S. pombe
[3] = molecular target: T2, GFP-Cdc15 F-BAR domain (residues 19-312) (S. pombe, UniProt Q09822 19-312); assay: recruitment to giant unilamellar vesicles, fluorescence microscopy
T2 sequence (looked up): T1 sequence (Q09822 19-312 E30K/E152K) with K12E, K134E

[4] = phosphorylated; ref Bhattacharjee et al., 2020; cited from earlier work

Molecule: C=CC[C@@H]1/C=C(\C)C[C@H](C)C[C@H](OC)[C@H]2O[C@@](O)(C(=O)C(=O)N3CCCC[C@H]3C(=O)O[C@H](/C(C)=C/[C@@H]3CC[C@@H](O)[C@H](OC)C3)[C@H](C)[C@@H](O)CC1=O)[C@H](C)C[C@@H]2OC [FK506]
- Cdc15 phosphostate [1]: Cdc15 phosphostate changes

Molecule: TPTPSARRTIGPRAPKSKTTY [Cdc12 peptide]
- Kd [2]: 5 µM

B1: Cdc15 (E30K E152K): Full-length FLAG-Cdc15 (E30K E152K) co-expressed with kinase Pom1 (protein, UniProt Q09822 1-927, looked up, variant E30K E152K)
chain: MEVNGVSQSEAAPYVTKSSVKFRDNFWGSKDAGMDALMSRTKSSLSVLESIDEFYAKRASIEREYASKLQELAASSADIPEVGSTLNNILSMRTETGSMAKAHEEVSQQINTELRNKIREYIDQTEQQKVVAANAIEELYQKKTALEIDLSKKKDAYEYSCNKLNSYMRQTKKMTGRELDKYNLKIRQAALAVKKMDAEYRETNELLLTVTREWIDRWTEVCDAFQHIEEYRLEFLKTNMWAYANIISTACVKDDESCEKIRLTLENTNIDEDITQMIQNEGTGTTIPPLPEFNDYFKENGLNYDIDQLISKAPSYPYSSSRPSASASLASSPTRSAFRPKTSETVSSEVVSSPPTSPLHSPVKPVSNEQVEQVTEVELSIPVPSIQEAESQKPVLTGSSMRRPSVTSPTFEVAARPLTSMDVRSSHNAETEVQAIPAATDISPEVKEGKNSENAITKDNDDIILSSQLQPTATGSRSSRLSFSRHGHGSQTSLGSIKRKSIMERMGRPTSPFMGSSFSNMGSRSTSPTKEGFASNQHATGASVQSDELEDIDPRANVVLNVGPNMLSVGEAPVESTSKEEDKDVPDPIANAMAELSSSMRRRQSTSVDDEAPVSLSKTSSSTRLNGLGYHSRNTSIASDIDGVPKKSTLGAPPAAHTSAQMQRMSNSFASQTKQVFGEQRTENSARESLRHSRSNMSRSPSPMLSRRSSTLRPSFERSASSLSVRQSDVVSPAPSTRARGQSVSGQQRPSSSMSLYGEYNKSQPQLSMQRSVSPNPLGPNRRSSSVLQSQKSTSSNTSNRNNGGYSGSRPSSEMGHRYGSMSGRSMRQVSQRSTSRARSPEPTNRNSVQSKNVDPRATFTAEGEPILGYVIALYDYQAQIPEEISFQKGDTLMVLRTQEDGWWDGEIINVPNSKRGLFPSNFVQTV
modifications: full-length FLAG tag
- membrane binding [4]: did not bind membrane

The remaining lines, values ahead:

- interaction with Imp2 F-BAR domain (Imp2 F-BAR domain): did not interact
Molecule: Cdc12 peptide (residues 20–40): Cdc12 (residues 20–40) peptide synthesized with an N-terminal biotin modification, used for binding assays (Biotin-TPTPSARRTIGPRAPKSKTTY)

- binding to purified Cdc15 F-BAR domain (Cdc15 F-BAR domain): did not detect binding
Molecule: recombinant CN: Calcineurin produced by co-expressing Ppb1 as a 6xHis fusion (catalytic subunit), Cnb1 (regulatory subunit), and Cam1 (calmodulin)

- binding result [3]: binds
Molecule: Rhodamine-TPTPSARRTIGPRAPKSKTTY (reading uncertain) [Rhodamine-Cdc12(aa20-40) peptide]
